# Experimental data: ChEMBL document CHEMBL4316599, “Synthesis, in vitro and in vivo biological evaluation of substituted 3-(5-imidazo[2,1-b]thiazolylmethylene)-2-indolinones as new potent anticancer agents” (Eur J Med Chem, 2019)
# The source made the active and inactive calls. No cut-off for these calls is given here.
# Legend:
# CNS carcinoma cell = assay: Cytotoxicity against human CNS cancer cells after 48 hrs by SRB assay; format: functional
# Procedure, shortened: (§1)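 NCI-60 screen: single-dose pass at 10^-5 M, then a five-concentration assay from 10^-9 to 10^-4 M (highest 100 μM). Exposure was 48 h under standard NCI protocols. GI50, TGI and LC50 were derived per cell line and averaged by subpanel. Repeated tests are the mean of two experiments.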
# NSCLC = assay: Cytotoxicity against human NSCLC cells after 48 hrs by SRB assay; format: functional; procedure, shortened: as §1
# [1] = Cytotoxicity against human PHA-stimulated PBL after 72 hrs by MTT assay; format: cell-based; conditions: PHA-stimulated peripheral blood lymphocytes (PBL)
# Procedure, shortened: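 Lymphocytes from healthy donors were isolated on a Lymphoprep gradient and held overnight in RPMI-1640 with 10% FBS. Non-adherent cells were set at 5×10^5 cells/mL, either resting or stimulated with 2.5 μg/mL PHA. Cells were exposed to a range of compound concentrations for 72 h and viability read by MTT. GI50 is the mean ± SEM of three separate experiments.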
# Tubulin = Tubulin (Bos taurus, UniProt Q6B856+Q862L2+Q862F3); assay: Inhibition of bovine brain tubulin polymerization after 20 mins by spectrophotometric analysis
# Procedure, shortened: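 Bovine brain tubulin (10 μM) in glutamate buffer preincubated with varying compound levels at 30 °C, then chilled to 0 °C. GTP added to 0.4 mM final, then warmed to 30 °C. Assembly followed by turbidity at 350 nm. IC50 is the concentration halving the extent of assembly after 20 min.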
# Tubulin (Bos taurus) = Tubulin (Bos taurus) (UniProt Q6B856+Q862L2+Q862F3); assay: Inhibition of [3H]colchicine binding to bovine brain tubulin at 5 uM after 20 mins relative to control
# Procedure, shortened: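 Reaction mixtures held 1 μM tubulin, 5 μM [³H]colchicine and test compound at 5 or 50 μM. Read-out was percent inhibition of colchicine binding.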
# HeLa [2] = assay: Cell cycle arrest in human HeLa cells assessed as accumulation of cells at G2/M phase after 24 hrs by propidium iodide staining-based flow cytometric analysis; format: functional
# Procedure, shortened: (§2)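 Cells exposed to a range of concentrations for 24 h (HeLa at 5×10^5 cells), then fixed in ice-cold 70% ethanol. Lysis buffer with RNase A and 0.1% Triton X-100 was applied before PI staining. DNA content was read by flow cytometry and G1/S/G2/M fractions taken from DNA histograms. Mean ± SEM of two independent experiments.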
# HT-29 [3] = assay: Cell cycle arrest in human HT-29 cells assessed as accumulation of cells at G2/M phase after 24 hrs by propidium iodide staining-based flow cytometric analysis; format: functional; procedure, shortened: as §2
# A549 [4] = assay: Cell cycle arrest in human A549 cells assessed as accumulation of cells at G2/M phase after 24 hrs by propidium iodide staining-based flow cytometric analysis; format: functional; procedure, shortened: as §2
# HeLa [5] = assay: Cell cycle arrest in human HeLa cells assessed as accumulation of cells at G2/M phase at 50 nM after 24 hrs by propidium iodide staining-based flow cytometric analysis relative to control; format: functional; procedure, shortened: as §2
# HT-29 [6] = assay: Cell cycle arrest in human HT-29 cells assessed as accumulation of cells at G2/M phase at 50 nM after 24 hrs by propidium iodide staining-based flow cytometric analysis relative to control; format: functional; procedure, shortened: as §2
# A549 [7] = assay: Cell cycle arrest in human A549 cells assessed as reduction in accumulation of cells at G1 phase up to 600 nM after 24 hrs by propidium iodide staining-based flow cytometric analysis; format: functional; procedure, shortened: as §2
# HeLa [8] = assay: Cell cycle arrest in human HeLa cells assessed as reduction in accumulation of cells at S phase up to 1000 nM after 24 hrs by propidium iodide staining-based flow cytometric analysis; format: functional; procedure, shortened: as §2
# K562 [9] = assay: Cell cycle arrest in human K562 cells assessed as mitotic index at 5 times IC50 by Giemsa staining-based assay (reference value: 3%); format: functional
# K562 [10] = assay: Cell cycle arrest in human K562 cells assessed as mitotic index at 10 times IC50 by Giemsa staining-based assay (reference value: 3%); format: functional
# HeLa [11] = assay: Cell cycle arrest in human HeLa cells assessed as increase in cyclin B1 expression at 50 nM after 24 hrs by Western blot analysis; format: functional, cell-based
# Procedure, shortened: (§3)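 HeLa cells treated 24 h, washed in ice-cold PBS and lysed on ice 30 min. Lysates were spun at 15000 x g, 4 °C. 10 µg protein run on SDS-PAGE and blotted to PVDF. Blots were blocked in 5% BSA overnight at 4 °C and probed 2 h at room temperature. Detection by HRP-secondary and ECL, with bands normalized to β-actin as fold of untreated. Three independent experiments, one-way ANOVA/Dunnett.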
# HeLa [12] = assay: Cell cycle arrest in human HeLa cells assessed as decrease in cdc2 phosphorylation at 50 to 250 nM after 24 hrs by Western blot analysis; format: functional, cell-based; procedure, shortened: as §3
# A549 [13] = assay: Induction of apoptosis in human A549 cells at 25 nM after 24 to 48 hrs by Annexin V-FITC/propidium iodide staining-based flow cytometric analysis; format: functional, cell-based
# Procedure, shortened: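 A549 cells treated 24 or 48 h at 12.5–100 nM, then double-stained with annexin-V-FITC and PI. Phosphatidylserine exposure was read by flow cytometry. Mean ± SEM of three independent experiments.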
# HeLa [14] = assay: Induction of mitochondrial membrane depolarization in human HeLa cells at 250 to 500 nM after 6 to 48 hrs by JC-1 staining-based assay; format: functional, cell-based; conditions: TDE = time-dependent effect
# Procedure, shortened: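 HeLa cells treated at 250-500 nM for 6, 12, 24 or 48 h, then stained with JC-1. Percentage of cells with low mitochondrial membrane potential measured by flow cytometry. Mean ± SEM of three independent experiments.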
# HeLa [15] = assay: Induction of ROS generation in human HeLa cells at 250 nM after 12 to 24 hrs by H2-DCFDA staining-based assay; format: functional, cell-based
# Procedure, shortened: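 HeLa cells treated 6, 12, 24 or 48 h, then loaded with H2-DCFDA and analysed by flow cytometry for ROS. Mean ± SEM of three independent experiments, compared against control.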
# HeLa [16] = assay: Induction of apoptosis in human HeLa cells assessed as increase in caspase-3 activity at 50 to 250 nM after 24 hrs by Western blot analysis; format: functional, cell-based; procedure, shortened: as §3
# B16-BL6 [17] = assay: Antitumor activity mouse B16-BL6 cells implanted in C57BL/6 mouse assessed tumor growth inhibition at 15 mg/kg, ip dosed every other day for 18 days relative to control; format: functional; conditions: 432 h, read-out: TGI
# Procedure, shortened: (§4)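 Syngeneic allograft: C57BL/6 mice, six weeks old, given 2.5×10^5 BL6-B16 or E0771 cells subcutaneously in the dorsolateral flank in PBS. Dosing began at about 100 mm³. Test compound or reference was given intraperitoneally every other day in 50 μL DMSO, with DMSO vehicle controls. Tumor volume was compared with the vehicle group, 5 animals per group, mean ± SEM, by 2-way ANOVA with Bonferroni correction.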
# B16-BL6 [18] = assay: Antitumor activity mouse B16-BL6 cells implanted in C57BL/6 mouse assessed tumor growth inhibition at 7.5 mg/kg, ip dosed every other day for 18 days relative to control; format: functional; conditions: 432 h, read-out: TGI; procedure, shortened: as §4
# E0771 = assay: Antitumor activity mouse E0771 cells implanted in C57BL/6 mouse assessed tumor growth inhibition at 15 mg/kg, ip dosed every other day for 20 days relative to control; format: functional; conditions: 480 h, read-out: TGI; procedure, shortened: as §4
smiles,measurement,setting,value
O=C1Nc2c(ccc3ccccc23)C1=Cc1c(-c2ccncc2)nc2sccn12,GI50,CNS carcinoma cell,0.04 µM
same,TGI,CNS carcinoma cell,79.8 µM
same,CC50,CNS carcinoma cell; read-out: LC50 (the source's name),94.3 µM
same,GI50,NSCLC,11.1 µM
same,LC50,NSCLC,97.9 µM
same,TGI,NSCLC,79.9 µM
same,GI50 at 72 h,[1],5.5 µM
same,IC50,Tubulin,14 µM
same,inhibition,Tubulin (Bos taurus),25%
same,Activity,HeLa [2],Dose-dependent effect
same,Activity,HT-29 [3],Dose-dependent effect
same,Activity,A549 [4],Dose-dependent effect
same,Activity,HeLa [5],>80%
same,Activity,HT-29 [6],>80%
same,Activity,A549 [7],Active
same,Activity,HeLa [8],Active
same,Activity,K562 [9],35%
same,Activity,K562 [10],58%
same,Activity,HeLa [11],Active
same,Activity,HeLa [12],Active
same,Activity,A549 [13],Active
same,Activity,HeLa [14],Tde
same,Activity,HeLa [15],Active
same,Activity,HeLa [16],Active
same,inhibition in vivo at 15 mg/kg,B16-BL6 [17],29.4%
same,inhibition in vivo at 7.5 mg/kg,B16-BL6 [18],18%
same,inhibition in vivo at 15 mg/kg,E0771,56.8%
